ChEMBL document CHEMBL3797089, “Morusin Induces TRAIL Sensitization by Regulating EGFR and DR5 in Human Glioblastoma Cells” (J Nat Prod, 2016)
Activity calls are given as the source filed them. The rule behind the calls is not given here.

Tests used:
[1] = Reduction of XIAP expression in human U87MG cells at 25 uM by Western blot analysis; assay type: functional, cell-based; conditions: U-87MG ATCC, TDE = time-dependent effect
Outline: (§1)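 Time course: U87MG and U373MG cells were exposed to 25 μM morusin for the indicated times. Whole-cell extracts were Western blotted, with β-actin as internal control.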

[2] = Cytotoxicity against human U87MG cells assessed as reduction in cell viability after 24 hrs by MTT assay; assay type: functional, cell-based, U-87MG ATCC; conditions: U-87 MG
Outline: (§2)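 Seeded 3–5 × 10^3 cells/well, treated the next day with a range of morusin (DMSO stock) for 24 h, 37 °C, 5% CO2. Then fresh medium with 1 mg/mL MTT for 2 h at 37 °C, lysis buffer overnight at 37 °C, OD 570 nm. Mean ± SD from at least three independent experiments in triplicate.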

[3] = Reduction of survivin expression in human U87MG cells at 25 uM by Western blot analysis; assay type: functional, cell-based; conditions: U-87MG ATCC, TDE = time-dependent effect; outline: as §1
LN-18 [4] = assay: Effect on DcR2 expression in human LN18 cells upto 25 uM after 24 hrs by Western blot analysis; assay type: functional, cell-based
Outline: (§3)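 Cells exposed to a range of morusin concentrations for 24 h. Cell extracts immunoblotted for DR4, DR5, DcR1 and DcR2, with β-actin as internal control and HRP-conjugated secondary antibodies (1:5000).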

LN-18 [5] = assay: Effect on DcR1 expression in human LN18 cells upto 25 uM after 24 hrs by Western blot analysis; assay type: functional, cell-based; outline: as §3
U373 MG [6] = assay: Effect on DR4 expression in human U373MG cells upto 25 uM after 24 hrs by Western blot analysis; assay type: functional, cell-based; conditions: U-373MG ATCC; outline: as §3
U-87 MG [7] = assay: Induction of DR5 expression in human U87MG cells at 25 uM after 24 hrs by FITC-conjugated flow cytometric analysis; assay type: functional, cell-based; conditions: U-87MG ATCC
Outline: (§4)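 Cells given 25 μM morusin for 24 h, then stained on ice for 30 min with 0.5 μg/mL FITC-conjugated anti-DR4, anti-DR5 or isotype IgG in FACS buffer. Surface expression read by flow cytometry.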

U373 MG [8] = assay: Induction of DR5 expression in human U373MG cells at 25 uM after 24 hrs by FITC-conjugated flow cytometric analysis; assay type: functional, cell-based; conditions: U-373MG ATCC; outline: as §4
U-251 [9] = assay: Induction of DR4 expression in human U251MG cells at 25 uM after 24 hrs by FITC-conjugated flow cytometric analysis; assay type: functional, cell-based; outline: as §4
U-87 MG [10] = assay: Induction of DR5 expression in human U87MG cells after 24 hrs by Western blot analysis; assay type: functional, cell-based; conditions: U-87MG ATCC; outline: as §3
[11] = Reduction of PDGFR expression in human U373MG cells at 25 uM after 24 hrs by Western blot analysis; assay type: functional, cell-based; conditions: U-373MG ATCC
Outline: (§5)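 LN18, U87MG, T98G, U251MG and U373MG glioblastoma cells were exposed to morusin for 24 h. Cells were maintained in DMEM, MEM or RPMI with 10% FBS at 37 °C and 5% CO2. Whole-cell lysates were Western blotted for receptor proteins, with β-actin as internal control.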

[12] = Reduction of EGFR expression in human U87MG cells at 25 uM after 24 hrs by Western blot analysis; assay type: functional, cell-based; conditions: U-87MG ATCC; outline: as §5
[13] = Cytotoxicity against human U87MG cells transfected DR5 siRNA assessed as cell death after 24 hrs by MTT assay in presence of TRAIL; assay type: functional, U-87MG ATCC
Outline: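 U87MG cells were transiently transfected with scrambled control or DR5 siRNA by lipofection. At 48 h after transfection they were cotreated with TRAIL at 50 ng/mL and test compound at 20 μM for 24 h. Viability was read by MTT: 1 mg/mL for 2 h at 37 °C, lysis overnight, OD at 570 nm. Data are mean ± SD from ≥3 independent experiments.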

U373 MG [14] = assay: Effect on cIAP1 expression in human U373MG cells at 12 to 25 uM after 24 hrs by Western blot analysis; assay type: functional, cell-based; conditions: U-373MG ATCC
Outline: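 U87MG and U373MG exposed to a range of morusin concentrations for 24 h. Whole-cell extracts immunoblotted for cIAP1, with β-actin as internal control.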

T98G [15] = assay: Induction of apoptosis in human T98G cells assessed as increase in cleaved caspase 3 levels at 2.5 uM after 24 hrs by Western blot analysis in presence of TRAIL; assay type: functional, cell-based
Outline: (§6)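 U87MG and T98G given TRAIL 25 ng/mL plus morusin 2.5 μM together for 24 h; single-agent arms used TRAIL 50 ng/mL or morusin 5 μM. Lysates immunoblotted for cleaved caspase 3, 8, 9 and cleaved PARP, with β-actin as internal control.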

[16] = Reduction of XIAP expression in human U87MG cells after 24 hrs by Western blot analysis; assay type: functional, cell-based; conditions: U-87MG ATCC
Outline: (§7)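 U87MG (MEM) and U373MG (RPMI) cells were given graded morusin concentrations for 24 h. Whole-cell extracts were immunoblotted for anti-apoptotic proteins, with β-actin as loading control.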

[17] = Cytotoxicity against human U87MG cells assessed as cell death after 24 hrs by MTT assay in presence of TRAIL; assay type: functional, U-87MG ATCC
Outline: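 U87MG cells (MEM, 10% FBS) were seeded at (3−5) × 10^3 cells/well and treated 1 day later with TRAIL at 100 ng/mL plus graded test compound for 24 h. Fresh medium with 1 mg/mL MTT was added for 2 h at 37 °C, then lysis buffer overnight at 37 °C, and OD was read at 570 nm. Data are mean ± SD from ≥3 independent experiments in triplicate.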

[18] = Reduction of PDGFR expression in human U251MG cells at 25 uM after 24 hrs by Western blot analysis; assay type: functional, cell-based; conditions: U-251; outline: as §5
U373 MG [19] = assay: Effect on DcR1 expression in human U373MG cells upto 25 uM after 24 hrs by Western blot analysis; assay type: functional, cell-based; conditions: U-373MG ATCC; outline: as §3
U-251 [20] = assay: Effect on DcR2 expression in human U251MG cells upto 25 uM after 24 hrs by Western blot analysis; assay type: functional, cell-based; outline: as §3
[21] = Reduction of XIAP expression in human U373MG cells after 24 hrs by Western blot analysis; assay type: functional, cell-based; conditions: U-373MG ATCC; outline: as §7
T98G [22] = assay: Cytotoxicity against human T98G cells assessed as reduction in cell viability measured up to 20 uM after 24 hrs by MTT assay in presence of TRAIL; assay type: functional
Outline: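 MTT viability. 3–5 × 10^3 cells/well, treated the next day with TRAIL 100 ng/mL plus increasing morusin concentrations for 24 h. 1 mg/mL MTT for 2 h at 37 °C, lysis overnight, OD 570 nm. Living-cell fractions were used for combination index analysis. Mean ± SD, at least three independent experiments.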

U-251 [23] = assay: Effect on DcR1 expression in human U251MG cells upto 25 uM after 24 hrs by Western blot analysis; assay type: functional, cell-based; outline: as §3
[24] = Cytotoxicity against human U373MG cells assessed as reduction in cell viability after 24 hrs by MTT assay; assay type: functional, cell-based, U-373MG ATCC; conditions: U373 MG; outline: as §2
U-87 MG [25] = assay: Induction of apoptosis in human U87MG cells assessed as increase in cleaved caspase 8 levels at 2.5 uM after 24 hrs by Western blot analysis in presence of TRAIL; assay type: functional, cell-based; conditions: U-87MG ATCC; outline: as §6
U373 MG [26] = assay: Effect on cIAP1 expression in human U373MG cells at 25 uM after 3 to 18 hrs by Western blot analysis; assay type: functional, cell-based; conditions: U-373MG ATCC
Outline: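 Time course: U87MG and U373MG cells held at 25 μM morusin for the times indicated. Extracts immunoblotted (cIAP1 or DR5), with β-actin as loading control.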

U-87 MG [27] = assay: Effect on DcR2 expression in human U87MG cells upto 25 uM after 24 hrs by Western blot analysis; assay type: functional, cell-based; conditions: U-87MG ATCC; outline: as §3
U373 MG [28] = assay: Effect on DcR2 expression in human U373MG cells upto 25 uM after 24 hrs by Western blot analysis; assay type: functional, cell-based; conditions: U-373MG ATCC; outline: as §3

## CC(C)=CCc1c(-c2ccc(O)cc2O)oc2c3c(cc(O)c2c1=O)OC(C)(C)C=C3 [MORUSIN]
[1]
  inhibition: tde
[2]
  IC50: 24 µM
[3]
  inhibition: tde
LN-18 [4]
  Activity: inactive
LN-18 [5]
  Activity: inactive
U373 MG [6]
  Activity: inactive
U-87 MG [7]
  Activity: Active
U373 MG [8]
  Activity: Active
U-251 [9]
  Activity: inactive
U-87 MG [10]
  Activity: Dose-dependent effect
[11]
  Activity: Active
[12]
  Activity: Active
[13]
  Activity: 10%
U373 MG [14]
  Activity: inactive
T98G [15]
  Activity: Active
[16]
  inhibition: Dose-dependent effect
[17]
  Activity: 29%
[18]
  Activity: Active
U373 MG [19]
  Activity: inactive
U-251 [20]
  Activity: inactive
[21]
  inhibition: Dose-dependent effect
T98G [22]
  CI: <0.8
U-251 [23]
  Activity: inactive
[24]
  IC50: 24 µM
U-87 MG [25]
  Activity: Active
U373 MG [26]
  Activity: inactive
U-87 MG [27]
  Activity: inactive
U373 MG [28]
  Activity: inactive
